Data as given in ChEMBL document CHEMBL1121628, “Synthesis of isomeric thienobenzothiazines and their effect on dopamine metabolism in rat brain” (1980).

Experiments:
Format in all cases: functional
Rattus norvegicus [1] = species: Rattus norvegicus; test: Effective dose causing a homovanillic acid (HVA) concentration three fold the control level in rat striatum
Summary of the method: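 Male albino Wistar rats (180-250 g) received drug i.p. in 0.9% NaCl with a little ascorbic acid, made fresh and kept from light. Controls got saline-ascorbic acid. Rats were decapitated 2 h later and the corpus striatum dissected. HVA was read fluorometrically as the mean of left and right striata. Four to six doses, 3-6 rats each; threefold-HVA dose taken from log dose-response curves.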

Rattus norvegicus [2] = test: Tested for neuroleptic activity by measuring the increase in homovanillic acid (HVA) level in rat nucleus accumbens at dosage of 10 umol/kg
Rattus norvegicus [3] = test: Tested for neuroleptic activity by measuring the increase in homovanillic acid (HVA) level in rat nucleus accumbens at dosage of 50 umol/kg
Rattus norvegicus [4] = test: Tested for neuroleptic activity by measuring the increase in homovanillic acid (HVA) level in rat tuberculum olfactorium at dosage of 30 umol/kg
Summary of the method: (§1)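 Freshly made in 0.9% NaCl with a little ascorbic acid and kept from light, given ip to male Wistar rats (180-250 g); controls got saline-ascorbic acid. Rats decapitated 2 h post-dose and the brain region dissected. HVA was measured by a semiautomatic fluorometric method and expressed as % of control levels. 3-6 rats per dose.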

Rattus norvegicus [5] = test: Tested for neuroleptic activity by measuring the increase in homovanillic acid (HVA) level in rat corpus striatum at dosage of 10 umol/kg
Summary of the method: (§2)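 Wistar male rats (180-250 g) were dosed i.p. at the stated level in fresh, light-protected 0.9% NaCl with a little ascorbic acid; controls received saline-ascorbic acid. They were decapitated at 2 h and the corpus striatum removed. HVA was assayed by a semiautomatic fluorometric method, averaging both striata, with 3-6 rats per dose. Values are expressed as % of control HVA.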

Rattus norvegicus [6] = test: Tested for neuroleptic activity by measuring the increase in homovanillic acid (HVA) level in rat nucleus accumbens at dosage of 20 umol/kg
Rattus norvegicus [7] = test: Tested for neuroleptic activity by measuring the increase in homovanillic acid (HVA) level in rat tuberculum olfactorium at dosage of 20 umol/kg; summary of the method: as §1
Rattus norvegicus [8] = test: Tested for neuroleptic activity by measuring the increase in homovanillic acid (HVA) level in rat tuberculum olfactorium at dosage of 50 umol/kg; summary of the method: as §1
Rattus norvegicus [9] = test: Tested for neuroleptic activity by measuring the increase in homovanillic acid (HVA) level in rat corpus striatum at dosage of 20 umol/kg; summary of the method: as §2
Rattus norvegicus [10] = test: Tested for neuroleptic activity by measuring the increase in homovanillic acid (HVA) level in rat corpus striatum at dosage of 50 umol/kg; summary of the method: as §2
Rattus norvegicus [11] = test: Tested for neuroleptic activity by measuring the increase in homovanillic acid (HVA) level in rat nucleus accumbens at dosage of 30 umol/kg
Rattus norvegicus [12] = test: Tested for neuroleptic activity by measuring the increase in homovanillic acid (HVA) level in rat corpus striatum at dosage of 30 umol/kg; summary of the method: as §2
Rattus norvegicus [13] = test: Tested for neuroleptic activity by measuring the increase in homovanillic acid (HVA) level in rat tuberculum olfactorium at dosage of 10 umol/kg; summary of the method: as §1
Rattus norvegicus [14] = test: Tested for neuroleptic activity by measuring the increase in homovanillic acid (HVA) level in rat tuberculum olfactorium at dosage of 15 umol/kg; summary of the method: as §1
Rattus norvegicus [15] = test: Tested for neuroleptic activity by measuring the increase in homovanillic acid (HVA) level in rat corpus striatum at dosage of 15 umol/kg; summary of the method: as §2
Rattus norvegicus [16] = test: Tested for neuroleptic activity by measuring the increase in homovanillic acid (HVA) level in rat corpus striatum at dosage of 25 umol/kg; summary of the method: as §2
Rattus norvegicus [17] = test: Tested for neuroleptic activity by measuring the increase in homovanillic acid (HVA) level in rat nucleus accumbens at dosage of 25 umol/kg
Rattus norvegicus [18] = test: Tested for neuroleptic activity by measuring the increase in homovanillic acid (HVA) level in rat nucleus accumbens at dosage of 5 umol/kg
Rattus norvegicus [19] = test: Tested for neuroleptic activity by measuring the increase in homovanillic acid (HVA) level in rat nucleus accumbens at dosage of 15 umol/kg; summary of the method: as §1
Rattus norvegicus [20] = test: Tested for neuroleptic activity by measuring the increase in homovanillic acid (HVA) level in rat corpus striatum at dosage of 5 umol/kg; summary of the method: as §2
Rattus norvegicus [21] = test: Tested for neuroleptic activity by measuring the increase in homovanillic acid (HVA) level in rat tuberculum olfactorium at dosage of 5 umol/kg; summary of the method: as §1
Rattus norvegicus [22] = test: Tested for neuroleptic activity by measuring the increase in homovanillic acid (HVA) level in rat tuberculum olfactorium at dosage of 25 umol/kg; summary of the method: as §1
Rattus norvegicus [23] = test: Tested for neuroleptic activity by measuring the increase in homovanillic acid (HVA) level in rat nucleus accumbens at dosage of 75 umol/kg
Rattus norvegicus [24] = test: Tested for neuroleptic activity by measuring the increase in homovanillic acid (HVA) level in rat tuberculum olfactorium at dosage of 75 umol/kg; summary of the method: as §1
Rattus norvegicus [25] = test: Tested for neuroleptic activity by measuring the increase in homovanillic acid (HVA) level in rat corpus striatum at dosage of 75 umol/kg; summary of the method: as §2

Question: How did the ED300 (Rattus norvegicus [1]) turn out when `CN(C)CCCN1c2cc(Cl)ccc2Sc2ccsc21` was run?
Answer: 350 µM/kg

Question: How did the HVA control (Rattus norvegicus [2]) turn out when `CN(C)CCCN1c2cc(C(F)(F)F)ccc2Sc2sccc21` was run?
Answer: 250%

Question: And the HVA control (Rattus norvegicus [3])?
Answer: 510%

Question: What about the ED300 (Rattus norvegicus [1]) of the same molecule?
Answer: 6.1 µM/kg

Question: And the HVA control (Rattus norvegicus [4])?
Answer: 280%

Question: And the HVA control (Rattus norvegicus [5])?
Answer: 320%

Question: And the HVA control (Rattus norvegicus [6])?
Answer: 350%

Question: And the HVA control (Rattus norvegicus [7])?
Answer: 240%

Question: What about the HVA control (Rattus norvegicus [8]) of the same molecule?
Answer: 300%

Question: And the HVA control (Rattus norvegicus [9])?
Answer: 410%

Question: What about the HVA control (Rattus norvegicus [10]) of the same molecule?
Answer: 510%

Question: What about the HVA control (Rattus norvegicus [11]) of the same molecule?
Answer: 360%

Question: What about the HVA control (Rattus norvegicus [12]) of the same molecule?
Answer: 430%

Question: What about the HVA control (Rattus norvegicus [13]) of the same molecule?
Answer: 180%

Question: For `CN(C)CCCN1c2ccccc2Sc2cscc21`, which ED300 (Rattus norvegicus [1]) is on record?
Answer: 460 µM/kg

Question: `CN(C)CCCN1c2cscc2Sc2ccc(C(F)(F)F)cc21` was tested. Which HVA control (Rattus norvegicus [2]) did it give?
Answer: 185%

Question: And the HVA control (Rattus norvegicus [14])?
Answer: 210%

Question: What about the ED300 (Rattus norvegicus [1]) of the same molecule?
Answer: 9.2 µM/kg

Question: What about the HVA control (Rattus norvegicus [15]) of the same molecule?
Answer: 340%

Question: What about the HVA control (Rattus norvegicus [16]) of the same molecule?
Answer: 445%

Question: What about the HVA control (Rattus norvegicus [17]) of the same molecule?
Answer: 390%

Question: And the HVA control (Rattus norvegicus [5])?
Answer: 310%

Question: What about the HVA control (Rattus norvegicus [18]) of the same molecule?
Answer: 125%

Question: What about the HVA control (Rattus norvegicus [13]) of the same molecule?
Answer: 160%

Question: What about the HVA control (Rattus norvegicus [19]) of the same molecule?
Answer: 260%

Question: And the HVA control (Rattus norvegicus [20])?
Answer: 140%

Question: What about the HVA control (Rattus norvegicus [21]) of the same molecule?
Answer: 100%

Question: And the HVA control (Rattus norvegicus [22])?
Answer: 270%

Question: For `CN(C)CCCN1c2cscc2Sc2ccc(Cl)cc21`, which ED300 (Rattus norvegicus [1]) is on record?
Answer: 19.2 µM/kg

Question: Which results are given for `CN(C)CCCN1c2cc(C(F)(F)F)ccc2Sc2ccsc21`?
Answer: HVA control (Rattus norvegicus [3]): 180%; ED300 (Rattus norvegicus [1]): 30.1 µM/kg; HVA control (Rattus norvegicus [15]): 130%; HVA control (Rattus norvegicus [23]): 375%; HVA control (Rattus norvegicus [24]): 200%; HVA control (Rattus norvegicus [8]): 150%; HVA control (Rattus norvegicus [25]): 440%; HVA control (Rattus norvegicus [10]): 310%; HVA control (Rattus norvegicus [19]): 100%

Question: With `CN(C)CCCN1c2ccccc2Sc2sccc21` as the molecule, how does the ED300 (Rattus norvegicus [1]) read?
Answer: 480 µM/kg

Question: `CN(C)CCCN1c2cc(Cl)ccc2Sc2sccc21` was tested. Which ED300 (Rattus norvegicus [1]) did it give?
Answer: 36 µM/kg

Question: For `Cl.OCCN1CCN(CCCN2c3ccccc3Sc3sccc32)CC1`, which ED300 (Rattus norvegicus [1]) is on record?
Answer: 18.9 µM/kg

Question: How did the ED300 (Rattus norvegicus [1]) turn out when `Cl.OCCN1CCN(CCCN2c3cc(Cl)ccc3Sc3sccc32)CC1` was run?
Answer: 3.27 µM/kg

Question: How did the ED300 (Rattus norvegicus [1]) turn out when `Cl.OCCN1CCN(CCCN2c3cc(C(F)(F)F)ccc3Sc3ccsc32)CC1` was run?
Answer: 4 µM/kg

Question: `Cl.OCCN1CCN(CCCN2c3cc(C(F)(F)F)ccc3Sc3sccc32)CC1` was tested. Which ED300 (Rattus norvegicus [1]) did it give?
Answer: 0.75 µM/kg

Question: Which ED300 (Rattus norvegicus [1]) does the source give for `Cl.OCCN1CCN(CCCN2c3cscc3Sc3ccc(C(F)(F)F)cc32)CC1` here?
Answer: 0.54 µM/kg

Question: Which ED300 (Rattus norvegicus [1]) does the source give for `Cl.OCCN1CCN(CCCN2c3cc(Cl)ccc3Sc3ccsc32)CC1` here?
Answer: 20.5 µM/kg

Question: How did the ED300 (Rattus norvegicus [1]) turn out when `Cl.OCCN1CCN(CCCN2c3cscc3Sc3ccc(Cl)cc32)CC1` was run?
Answer: 1.5 µM/kg

Question: With `Cl.OCCN1CCN(CCCN2c3ccccc3Sc3cscc32)CC1` as the molecule, how does the ED300 (Rattus norvegicus [1]) read?
Answer: 13.7 µM/kg
